From ChEMBL document CHEMBL2417469, “Synthesis of novel analogs of 2-pyrazoline obtained from [(7-chloroquinolin-4-yl)amino]chalcones and hydrazine as potential antitumor and antimalarial agents” (Eur J Med Chem, 2013)

Experiments:
Format in all cases: functional
[1] = tested on: MCF7; test: Cytotoxicity against human MCF7 cells after 48 hrs by SRB assay; settings: MCF7, 48 h
How it was run: (§1)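 NCI 60-cell-line screen. Cells preincubated 24 h at 37 °C, 5% CO2; time-zero plates TCA-fixed. Compounds dissolved in DMSO and tested at five concentrations (100, 10, 1.0, 0.1, 0.01 µM) for 48 h continuous exposure. Adherent cells fixed with cold TCA (10% final), then SRB stained; absorbance at 515 nm. GI50, TGI and LC50 calculated from growth relative to time-zero and untreated controls.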

[2] = tested on: SNB-19; test: Cytotoxicity against human SNB19 cells after 48 hrs by SRB assay; settings: SNB-19, 48 h
How it was run: (§2)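 NCI 60-cell screen. Cells grew 24 h (37 °C, 5% CO2) before compound was added. Compounds were in DMSO and diluted in medium with gentamicin, then tested at five levels (100, 10, 1.0, 0.1, 0.01 µM) with 48 h continuous exposure. Adherent cells were fixed with TCA (10% final) and stained with 0.4% SRB, absorbance read at 515 nm. A time-zero plate was included. LC50 is the concentration giving 50% loss of protein relative to time zero.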

[3] = tested on: SK-MEL-28; test: Cytotoxicity against human SK-MEL-28 cells after 48 hrs by SRB assay; settings: SK-MEL-28, 48 h; how it was run: as §1
[4] = tested on: OVCAR-8; test: Cytotoxicity against human OVCAR8 cells after 48 hrs by SRB assay; settings: OVCAR-8, 48 h; how it was run: as §1
[5] = tested on: KM12; test: Cytotoxicity against human KM12 cells after 48 hrs by SRB assay; settings: KM12, 48 h; how it was run: as §1
[6] = tested on: 786-0; test: Cytotoxicity against human 786-0 cells after 48 hrs by SRB assay; settings: 786-0, 48 h; how it was run: as §1
[7] = tested on: SK-OV-3; test: Cytotoxicity against human SKOV3 cells after 48 hrs by SRB assay; settings: SK-OV-3, 48 h; how it was run: as §1
[8] = tested on: HOP-92; test: Cytotoxicity against human HOP92 cells after 48 hrs by SRB assay; settings: HOP-92, 48 h; how it was run: as §1
[9] = tested on: LOX IMVI; test: Cytotoxicity against human LOXIMVI cells after 48 hrs by SRB assay; how it was run: as §1
[10] = tested on: HT-29; test: Cytotoxicity against human HT-29 cells after 48 hrs by SRB assay; settings: HT-29, 48 h; how it was run: as §1
[11] = tested on: RXF 393; test: Cytotoxicity against human RXF393 cells after 48 hrs by SRB assay; settings: RXF 393, 48 h; how it was run: as §1
[12] = tested on: U-251; test: Cytotoxicity against human U251 cells after 48 hrs by SRB assay; settings: U-251, 48 h; how it was run: as §2
[13] = tested on: A549; test: Cytotoxicity against human A549/ATCC cells after 48 hrs by SRB assay; settings: A549, 48 h; how it was run: as §1
[14] = tested on: HCC 2998; test: Cytotoxicity against human HCC2998 cells after 48 hrs by SRB assay; settings: HCC 2998, 48 h; how it was run: as §1
[15] = tested on: SR; test: Cytotoxicity against human SR cells after 48 hrs by SRB assay; how it was run: as §2
[16] = tested on: OVCAR-4; test: Cytotoxicity against human OVCAR4 cells after 48 hrs by SRB assay; settings: OVCAR-4, 48 h; how it was run: as §1
[17] = tested on: DU-145; test: Cytotoxicity against human DU145 cells after 48 hrs by SRB assay; settings: DU-145, 48 h; how it was run: as §1
[18] = tested on: UO-31; test: Cytotoxicity against human UO31 cells after 48 hrs by SRB assay; settings: UO-31, 48 h; how it was run: as §2
[19] = tested on: MDA-MB-468; test: Cytotoxicity against human MDA-MB-468 cells after 48 hrs by SRB assay; settings: MDA-MB-468, 48 h; how it was run: as §1
[20] = tested on: A498; test: Cytotoxicity against human A498 cells after 48 hrs by SRB assay; settings: A498, 48 h; how it was run: as §1
[21] = tested on: M14; test: Cytotoxicity against human M14 cells after 48 hrs by SRB assay; settings: M14, 48 h; how it was run: as §1
[22] = tested on: IGROV-1; test: Cytotoxicity against human IGROV1 cells after 48 hrs by SRB assay; settings: IGROV-1, 48 h; how it was run: as §1
[23] = tested on: SK-MEL-2; test: Cytotoxicity against human SK-MEL-2 cells after 48 hrs by SRB assay; settings: SK-MEL-2, 48 h; how it was run: as §1
[24] = tested on: SF-539; test: Cytotoxicity against human SF539 cells after 48 hrs by SRB assay; settings: SF-539, 48 h; how it was run: as §1
[25] = tested on: NCI-H226; test: Cytotoxicity against human NCI-H226 cells after 48 hrs by SRB assay; settings: NCI-H226, 48 h; how it was run: as §1
[26] = tested on: UACC-62; test: Cytotoxicity against human UACC62 cells after 48 hrs by SRB assay; settings: UACC-62, 48 h; how it was run: as §2
[27] = tested on: CCRF-CEM; test: Cytotoxicity against human CCRF-CEM cells after 48 hrs by SRB assay; how it was run: as §1
[28] = tested on: HCT-116; test: Cytotoxicity against human HCT116 cells after 48 hrs by SRB assay; settings: HCT-116, 48 h; how it was run: as §1
[29] = tested on: CAKI-1; test: Cytotoxicity against human Caki1 cells after 48 hrs by SRB assay; settings: CAKI-1, 48 h; how it was run: as §1
[30] = tested on: Malme-3M; test: Cytotoxicity against human MALME-3M cells after 48 hrs by SRB assay; how it was run: as §1
[31] = tested on: MDA-MB-231; test: Cytotoxicity against human MDA-MB-231 cells after 48 hrs by SRB assay; settings: MDA-MB-231, 48 h; how it was run: as §1
[32] = tested on: HCT-15; test: Cytotoxicity against human HCT15 cells after 48 hrs by SRB assay; settings: HCT-15, 48 h; how it was run: as §1
[33] = tested on: Hs-578T; test: Cytotoxicity against human Hs578T cells after 48 hrs by SRB assay; how it was run: as §1
[34] = tested on: SF-268; test: Cytotoxicity against human SF268 cells after 48 hrs by SRB assay; settings: SF-268, 48 h; how it was run: as §1
[35] = tested on: MDA-MB-435; test: Cytotoxicity against human MDA-MB-435 cells after 48 hrs by SRB assay; settings: MDA-MB-435, 48 h; how it was run: as §1
[36] = read-out: LC50 (the source's name)

## O=CN1N=C(c2cccc(Nc3ccnc4cc(Cl)ccc34)c2)CC1c1ccc(Cl)cc1 (stereo not given)
[1]
  GI50: 810 nM
[1]; [36]
  CC50: > 100 µM
[2]
  GI50: 3.48 µM
  LC50: > 100 µM
[3]
  GI50: 5.63 µM
[3]; [36]
  CC50: > 100 µM
[4]
  GI50: 3.8 µM
  LC50 (50% net cell kill): > 100 µM
[5]
  GI50: 590 nM
  LC50 (concentration killing 50% of cells): > 100 µM
[6]
  GI50: 4.73 µM
  LC50: > 100 µM
[7]
  GI50: 3.48 µM
  LC50 (concentration killing 50% of cells): > 100 µM
[8]
  GI50: 650 nM
  LC50 (concentration killing 50% of cells): > 100 µM
[9]
  GI50: 1560 nM
  LC50: 50.4 µM
[10]
  GI50: 480 nM
  LC50: > 100 µM
[11]
  GI50: 3.08 µM
  LC50 (concentration killing 50% of cells): > 100 µM
[12]
  GI50: 1290 nM
[12]; [36]
  CC50: > 100 µM
[13]
  GI50: 940 nM
[13]; [36]
  CC50: > 100 µM
[14]
  GI50: 3.36 µM
  LC50: > 100 µM
[15]
  GI50: 370 nM
  LC50: > 100 µM
[16]
  GI50: 4.13 µM
  LC50: > 100 µM
[17]
  GI50: 4.17 µM
  LC50 (concentration killing 50% of cells): > 100 µM
[18]
  GI50: 880 nM
  LC50: > 100 µM
[19]
  GI50: 420 nM
  LC50: > 100 µM
[20]
  GI50: 830 nM
[20]; [36]
  CC50: > 100 µM
[21]
  GI50: 1040 nM
[21]; [36]
  CC50: > 100 µM
[22]
  GI50: 760 nM
  LC50 (concentration killing 50% of cells relative to time zero): > 100 µM
[23]
  GI50: 2050 nM
  LC50: > 100 µM
[24]
  GI50: 3.78 µM
[24]; [36]
  CC50: > 100 µM
[25]
  GI50: > 100 µM
  LC50 (50% lethal concentration): > 100 µM
[26]
  GI50: 1630 nM
[26]; [36]
  CC50: > 100 µM
[27]
  GI50: 2340 nM
  LC50 (concentration killing 50% of cells relative to time zero): > 100 µM
[28]
  GI50: 600 nM
  LC50: > 100 µM
[29]
  GI50: 950 nM
  LC50: > 100 µM
[30]
  GI50: 1630 nM
  LC50: > 100 µM
[31]
  GI50: 2120 nM
  LC50 (concentration killing 50% of cells present at time zero): > 100 µM
[32]
  GI50: 900 nM
  LC50 (concentration killing 50% of cells relative to time zero): > 100 µM
[33]
  GI50: 1970 nM
  LC50 (50% net cell kill): > 100 µM
[34]
  GI50: 4.37 µM
  LC50: > 100 µM
[35]
  GI50: 290 nM
  LC50: > 100 µM
